Measured values published in ChEMBL document CHEMBL1147098, “Growth inhibition of Toxoplasma gondii and Plasmodium falciparum by nanomolar concentrations of 1-hydroxy-2-dodecyl-4(1H)quinolone, a high-affinity inhibitor of alternative (type II) NADH dehydrogenases” (Antimicrob Agents Chemother, 2007).
Calls of active or inactive are those of the source. The rule behind the calls is not given here.

Tests used:
Plasmodium falciparum [1] = experiment: Inhibition of Plasmodium falciparum trophozoite replication after 36 hrs by fluorometric assay; format: functional, organism-based
Summary of the method: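 FCBR young trophozoites (2% initial parasitemia) in RPMI 1640 with 10% human plasma and group A erythrocytes, gassed 90% N2/5% O2/5% CO2, exposed 36 h to 1 μM-1 nM. Erythrocytes lysed with saponin, pellets solubilized in guanidium-HCl/sodium acetate, stained with Hoechst 33258, read at 340/460 nm in triplicate. 2 μM chloroquine defined background.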

Toxoplasma gondii [2] = experiment: Effect on Toxoplasma gondii RH growth in human foreskin fibroblasts incubated with 1 uM for 24 hrs assessed as recovery after 72 hrs without drug; format: functional
HFF = experiment: Inhibitory effect on metabolic activity of HFF cells upto 10 uM by Alamar Blue assay; format: functional, cell-based; details: Homo sapiens
Toxoplasma gondii [3] = experiment: Inhibition of Toxoplasma gondii lacZ-transfected RH strain in human foreskin fibroblasts assessed as beta galactosidase activity after 30 hrs by colorimetric assay; format: functional, organism-based
Summary of the method: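 lacZ-expressing RH tachyzoites (1 × 10^4/well) infected HFF for 4 h at 37°C in 1% DMEM without phenol red, washed, then exposed in duplicate to 1, 0.1, 0.01 and 0.001 μM with 100 μM chlorophenol red-β-D-galactopyranoside (final) at 37°C. Absorbance at 570 and 630 nm read at 30 h postinfection.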

Toxoplasma gondii [4] = experiment: (§1) Effect on Toxoplasma gondii RH growth in human foreskin fibroblasts incubated with 0.1 uM for 24 hrs after 6 hrs postinfection assessed as recovery after 72 hrs without drug; format: functional
Plasmodium falciparum [5] = experiment: Reduced parasitaemia in Plasmodium falciparum FCBR ring stage parasites; format: functional, organism-based
Summary of the method: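 Sorbitol-synchronized FCBR ring-stage cultures (initial parasitemia 3.2%) in T25 flasks, exposed 48 h to 1 μM, 100 nM, 10 nM and 1 nM. Parasitemia counted on Giemsa-stained blood smears relative to DMSO control.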

Toxoplasma gondii [6] = experiment: Susceptibility of Toxoplasma gondii lacZ-transfected RH strain in human foreskin fibroblasts assessed as growth at 0.1 uM to 0.01 uM after 30 hrs by colorimetric assay; format: functional
Summary of the method: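 HFF infected with β-galactosidase-expressing RH strain and exposed to 1-hydroxy-2-alkyl-4(1H)quinolone alkyl derivatives at 0.1 and 0.01 μM. Replication quantified by colorimetric β-galactosidase assay with chlorophenol red-β-D-galactopyranoside substrate.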

Toxoplasma gondii [7] = experiment: Inhibition of Toxoplasma gondii RH replication in human foreskin fibroblasts incubated for 24 hrs with drug after 2 hrs postinfection by immunofluorescence microscopy; format: functional, organism-based
Toxoplasma gondii [8] = experiment: Inhibition of Toxoplasma gondii RH replication in human foreskin fibroblasts incubated for 24 hrs with drug after 36 hrs postinfection by immunofluorescence microscopy; format: functional, organism-based
Toxoplasma gondii [9] = experiment: as §1; format: functional; remark: listed apart in the source
Toxoplasma gondii [10] = experiment: Inhibition of invasion of Toxoplasma gondii RH in human foreskin fibroblasts assessed as decreased infection rate pretreated with 1 to 1000 nM after 2 hrs before infection; format: functional, organism-based
Summary of the method: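 Extracellular tachyzoites pretreated 2 h with 1 to 1,000 nM before infecting HFF; infection rate compared with untreated parasites.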

Toxoplasma gondii [11] = experiment: Effect on Toxoplasma gondii RH growth in human foreskin fibroblasts incubated with 0.1 uM for 24 hrs assessed as recovery after 72 hrs without drug; format: functional
Toxoplasma gondii [12] = experiment: Inhibition of Toxoplasma gondii RH replication in human foreskin fibroblasts incubated for 24 hrs with drug after 2 hrs postinfection by immunofluorescence microscopy

`CCCCCCCCCCCCc1cc(=O)c2ccccc2n1O` was tested, and the IC50 (Plasmodium falciparum [1]) was 14 nM, the Activity (Toxoplasma gondii [2]) was 2.9% and the Activity (HFF) was “inactive”. For the same molecule, the IC50 (Toxoplasma gondii [3]) was 3.7 nM, the Activity (Toxoplasma gondii [4]) was 65.8% and the IC50 (Plasmodium falciparum [5]) was 54.7 nM. For the same molecule, the Activity (Toxoplasma gondii [6]) was 42.6%, the IC50 (Toxoplasma gondii [7]) was 2.4 nM and the IC50 (Toxoplasma gondii [8]) was 4 nM. The Activity (Toxoplasma gondii [9]) was 65.8%, the Activity (Toxoplasma gondii [10]) was “inactive” and the Activity (Toxoplasma gondii [11]) was 49.3%.

`CCCCCCCCCCCCCCc1cc(=O)c2ccccc2n1O` gave an Activity (Toxoplasma gondii [6]) of 37.9%.

For `CCCCCc1cc(=O)c2ccccc2n1O`, the Activity (Toxoplasma gondii [6]) was 98.2%.

Work on `O=C1C(O)=C([C@H]2CC[C@H](c3ccc(Cl)cc3)CC2)C(=O)c2ccccc21` [ATOVAQUONE] yielded an IC50 (Toxoplasma gondii [12]) of 9 nM.

`CCCCCCc1cc(=O)c2ccccc2n1O` showed an Activity (Toxoplasma gondii [6]) of 16.3%.

Molecule `CCCCCCCCc1cc(=O)c2ccccc2n1O` has an Activity (Toxoplasma gondii [6]) of 14.8%.
